Test results as given in publication PMC12040810 (AMB Express, 2025).
Converted amounts (≈) assume the structure as drawn. “And” between values parts separate entries of the source, which are not always exact repeats. Equal values may be shown once.

Experiments:
[1] = Biochemical analysis of serum AST and ALT; format: in vivo, BALB/c mice; conditions: for level of AST: serum, after treatment, P = 0.072
Procedure, shortened: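 Female BALB/c mice (about 20 g, 6–7 weeks), 5 per group, were infected subcutaneously at the tail base with L. major promastigotes and then given topical ointment treatments. After 28 days, serum was drawn and AST and ALT were measured with a commercial kit. The manufacturer's normal ranges were ALT 75–90 IU/l and AST 125–155 IU/l.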

human blood suspension = experiment: Hemolytic assay, spectrophotometric, free hemoglobin at 540 nm; format: cell-based
L929 cell line = experiment: Cell toxicity assay; format: cell-based
L. major = experiment: In vivo anti-leishmanial effects, lesion size after topical ointment treatment; parameters: species or system BALB/c mice; conditions: group receiving amphotericin B
Procedure, shortened: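 Female BALB/c mice (about 20 g, 6–7 weeks), 5 per group, were injected subcutaneously at the tail base with 1.5 × 10^6 stationary-phase L. major promastigotes. Nodules and ulcers formed by day 21, and lesion amastigotes were confirmed by microscopy at 1000×. Topical ointments were given over 28 days, with vehicle ointment or PBS as controls. Lesion diameter was measured weekly with a dial micrometer before and after treatment.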

L. major promastigotes = experiment: In vitro anti-promastigote activity, viability by eosin 0.1% vital stain; format: cell-based; conditions: Leishmania major, 48 h
Procedure, shortened: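 L. major promastigotes (strain MRHO/IR/75/ER) were kept in RPMI 1640 (pH 7.4) with 20% FBS, 25 mM HEPES and penicillin/streptomycin at 24 °C, passaged every 3 days. Log-phase cells (100 µl at 1 × 10^6/ml) received 100 µl of test compound solution; PBS was the negative control. Plates were held at 26 °C.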

[2] = 12 h, composition as in the label, concentration of controls not given
[3] = 24 h, composition as in the label, concentration of controls not given
[4] = 48 h, composition as in the label, concentration of controls not given
[5] = 6 h, composition as in the label, concentration of controls not given

Compound	level of AST [1]	Hemolytic activity (%) ± SD (human blood suspension; [2]) [%]	Hemolytic activity (%) ± SD (human blood suspension; [3]) [%]	Hemolytic activity (%) ± SD (human blood suspension; [4]) [%]	Cytotoxic activity (%) ± SD (L929 cell line; [5]) [%]	Cytotoxic activity (%) ± SD (L929 cell line; [2]) [%]	Cytotoxic activity (%) ± SD (L929 cell line; [3]) [%]	toxicity judged by AST and ALT ([1]; blood samples after 28 days, in words)	Hemolytic activity (%) ± SD (human blood suspension; 12 h, amphotericin B 500 µg/ml)	Hemolytic activity (%) ± SD (human blood suspension; 24 h, amphotericin B 500 µg/ml)	Hemolytic activity (%) ± SD (human blood suspension; 48 h, amphotericin B 500 µg/ml)	wound size after 28 days (L. major; after 28 days of treatment) [mm]	wound size before treatment (L. major; before treatment) [mm]	IC50 (L. major promastigotes) [mg/L]	Cytotoxic activity (%) ± SD (L929 cell line; 6 h, amphotericin B 500 µg/ml) [%]	Cytotoxic activity (%) ± SD (L929 cell line; 12 h, amphotericin B 500 µg/ml) [%]	Cytotoxic activity (%) ± SD (L929 cell line; 24 h, amphotericin B 500 µg/ml) [%]	toxicity in the MTT assay (L929 cell line; in words, chitosan at 10, 50, and 100 mg/ml)
CNC[C@H](O)[C@@H](O)[C@H](O)[C@H](O)CO.[O]=[Sb](=[O])[OH] [Glucantime]	higher compared to the other treatment groups	15.6 ± 0.5	18.6 ± 0.6	20.3 ± 0.8	0.43 ± 0.002	0.38 ± 0.01	0.35 ± 0.02											
C[C@@H]1[C@H](O)[C@@H](C)/C=C/C=C/C=C/C=C/C=C/C=C/C=C/[C@H](O[C@@H]2O[C@H](C)[C@@H](O)[C@H](N)[C@@H]2O)C[C@@H]2O[C@](O)(C[C@@H](O)C[C@@H](O)[C@H](O)CC[C@@H](O)C[C@@H](O)CC(=O)O[C@H]1C)C[C@H](O)[C@H]2C(=O)O [Amphotericin B]	higher compared to the other treatment groups							highest drug toxicity	13.9% and 13.9 ± 0.4%	17.9% and 17.9 ± 0.9%	18.4% and 18.4 ± 0.9%	1.59	15.71	256 (≈ 277 µM)	0.43 ± 0.03	0.41 ± 0.07	0.41 ± 0.04	significantly lower than those of cisplatin
Triton X100		90.1 ± 4.5	99.4 ± 0.5	100 ± 0.0	0.14±-0.002	0.11 ± 0.02	0.11 ± 0.006											
